The nature of data set [1]: Plasma clearance in mouse at 1 mg/kg, iv. The data set is classed as ADME, organism-based.
A short description of data set [2]: Oral bioavailability in mouse at 5 mg/kg. The data set is classed as ADME, organism-based. The note with it: in vivo.
The nature of data set [3]: Plasma clearance in dog at 1 mg/kg, iv. The data set is classed as ADME, organism-based, Canis lupus familiaris. The method in brief: (§1)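 Dog: from 1 mg/kg oral and intravenous doses. Clearance taken from the intravenous arm.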
Data set [4] is described as follows: AUC (0 to 24 hrs) in C57BL/6Rj mouse at 30 mg/kg administered as single dose via oral gavage by LC-MS/MS analysis. In kind it is ADME, organism-based. Also on record: dose 30 mg/kg, time < 24 hr, route oral. The note with it: in vivo. The method in brief: (§2)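 Female C57BL/6Rj mice, 4−5 weeks old, fasted, given one oral gavage in PEG 200/MC 0.5% (25/75 v/v) at 0.3, 1 or 3 mg/mL. Intracardiac blood under isoflurane at 1, 3, 6 and 24 h into Li-heparin; n = 3 per time point. Methanol precipitation, LC−MS/MS against an eight-level calibration curve (LLOQ 4 ng/mL).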

Data set [5] concerns Mus musculus. Kind of data set: In vivo inhibition of ATX in C57BL/6Rj mouse assessed as reduction in LPA 18:2 level in plasma at 30 mg/kg administered as single dose via oral gavage by LC-MS/MS analysis. The data set is classed as functional. The method, boiled down: (§3)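 Same single-gavage mouse study (female C57BL/6Rj, PEG 200/MC 0.5% vehicle, n = 3, bled predose and at 1, 3, 6, 24 h); vehicle control group. Plasma (10 μL) precipitated with methanol containing LPA 17:0 internal standard. LPA 18:2 read by LC−MS/MS as peak-area ratio to LPA 17:0. % reduction = 100 − (LPA at time t / mean vehicle LPA at time t × 100).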

In the next data set the target is Autotaxin (Rattus norvegicus, UniProt Q64610). Kind of data set: Inhibition of ATX in rat plasma assessed as reduction in LPA 18:2 production after 2 hrs by LC-MS/MS analysis.
The subject of data set [6] is Mus musculus. Kind of data set: In vivo inhibition of ATX in C57BL/6Rj mouse assessed as reduction in LPA 18:2 level in plasma at 3 mg/kg administered as single dose via oral gavage by LC-MS/MS analysis. The data set is classed as functional. The method in brief:
as §3

Data set [7] is described as follows: Protein binding to mouse plasma. The data set is classed as ADME, cell-free. As to conditions: read-out: PPB.
Data set [8] is described as follows: Protein binding to human plasma. As to conditions: read-out: PPB. The data set is classed as ADME, cell-free.
Data set [9] relates to Mus musculus. Kind of data set: Dose normalized Cmax in C57BL/6Rj mouse at 30 mg/kg administered as single dose via oral gavage up to 24 hrs by LC-MS/MS analysis. The note with it: in vivo. The data set is classed as ADME, organism-based. The method in brief: as §2
For data set [10], the system named is Mus musculus. The experiment in a line: Dose normalized AUC (0 to 24 hrs) in C57BL/6Rj mouse at 30 mg/kg administered as single dose via oral gavage by LC-MS/MS analysis. As to conditions: in vivo. The data set is classed as ADME, organism-based. The method, boiled down:
as §2

The subject of data set [11] is Mus musculus. Kind of data set: Anti-fibrotic activity in BML-induced pulmonary fibrosis C57BL/6 mouse model assessed as reduction in fibrous area with severe distortion of lung structure at 10 to 30 mg/kg, po administered bid with 7.5 hrs interval between 2 doses for 21 days relative to control. The data set is classed as functional, organism-based. The method in brief: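 Male C57Bl/6 mice, 11 weeks at delivery, anesthetized and given intranasal bleomycin 30 μg/50 μL; PBS controls. Oral dosing twice daily, 7.5 h apart, 10 mL/kg, from challenge day for 21 days: test agent in PEG 200/0.5% MC, pirfenidone in 0.5% CMC, vehicle controls; 14−24 mice per group. Lungs stained by Mallory method, scored 1–5 (Matsuse-modified Ashcroft) as mean of 10 low-power fields; group median, Mann−Whitney.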

The nature of data set [12]: Cmax in C57BL/6Rj mouse at 3 mg/kg administered as single dose via oral gavage up to 24 hrs by LC-MS/MS analysis. In kind it is ADME, organism-based. Also on record: dose 3 mg/kg, route oral. The note with it: in vivo. The method, boiled down:
as §2

A short description of data set [13]: Plasma concentration C57BL/6Rj mouse at 10 mg/kg administered as single dose via oral gavage after 24 hrs by LC-MS/MS analysis. In kind it is ADME, organism-based. The method in brief: as §2
The nature of data set [14]: Plasma concentration in C57BL/6Rj mouse at 30 mg/kg administered as single dose via oral gavage after 24 hrs by LC-MS/MS analysis. In kind it is ADME, organism-based. The method in brief:
as §2

Data set [15] is described as follows: Oral bioavailability in dog at 1 mg/kg. In kind it is ADME, organism-based, Canis lupus familiaris. The note with it: in vivo. The method, boiled down:
as §1

Data set [16] is described as follows: AUC (0 to 24 hrs) in C57BL/6Rj mouse at 3 mg/kg administered as single dose via oral gavage by LC-MS/MS analysis. In kind it is ADME, organism-based. As to conditions: in vivo. Details: time < 24 hr, dose 3 mg/kg, route oral. The method in brief:
as §2

Data set [17] has as its system Mus musculus. Kind of data set: Time at which plasma concentration reach in vitro mouse plasma IC50 in C57BL/6Rj mouse at 3 mg/kg, po administered as single dose via gavage.
Data set [18] is described as follows: Tmax in C57BL/6Rj mouse at 10 mg/kg administered as single dose via oral gavage up to 24 hrs by LC-MS/MS analysis. The data set is classed as ADME, organism-based. As to conditions: in vivo. The method, boiled down: as §2

Each structure is given as a SMILES string. Calls of active or inactive are those of the source. The calls are words filed in the database; no cut-off is given here.

A word on the clearance: it is the rate of elimination divided by the concentration. A high value points to a high capacity for elimination. Usually bioavailability stands for the share of a dose that reaches the circulation, judged against a reference dose that is usually intravenous. The term AUC(0-t) denotes exposure summed from dosing to a finite time, without extrapolation to infinity. The inhibition in vivo is how much of the control response was suppressed. Broadly, the IC50 is the concentration that inhibits the measured activity by half. Usually Cmax stands for the peak of the concentration-time curve. Usually Tmax stands for the time at which the peak concentration occurs.

Turning to `CCc1nc2c(C)cc(N3CCN(CC(=O)N4CC(O)C4)CC3)cn2c1N(C)c1nc(-c2ccc(F)cc2)c(C#N)s1` [ZIRITAXESTAT], the figures for the clearance in [1] and in [3] were 0.23 L/h/kg and 0.12 L/h/kg, respectively. Also, the bioavailability in data set [2] amounted to 29%; in data set [15], 63%. For the same compound, the area under the curve AUC(0-t) at 24 h was found to be 101 µg·h/mL in data set [4] and 5.55 µg·h/mL in data set [16]. In addition, the inhibition in vivo at 30 mg/kg in the data set on Mus musculus [5] is 95.2%. Further, the IC50 on Autotaxin stood at 0.542 µM. The inhibition in vivo at 3 mg/kg in the data set with Mus musculus [6] came to 83.6%. The fraction unbound in data set [7] and in data set [8] was < 0.01 in each case. Besides, the Cmax/dose with Mus musculus [9] is 712 ng/mL/(mg/kg). Further, the AUC/dose in the data set on Mus musculus [10] is 3374 ng·h/mL/mg/kg. Besides, the result with Mus musculus [11] was Active. In data set [12], this compound came in with a peak concentration (Cmax) of 1.07 µg/mL. For the same compound, the concentration at 24 h in [13] worked out at 0.004 µg/mL; in data set [14], 0.295 µg/mL. Moreover, the Time in the data set on Mus musculus [17] was 6 h. For the same compound, the Tmax in [18] was found to be 1 h.
